Publication PMC8040281 (EClinicalMedicine, 2021)
Entries after “also recorded” stand apart in the source; their conditions may differ. Where two headings read alike, the source gives them in different places.

Tests used:
[1] = type: in vivo, human
[2] = tested on: metastatic or advanced solid malignant tumors; experiment: Anti-tumor activity, RECIST 1.1, investigator assessed; type: in vivo, human
Outline: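 Investigator-assessed RECIST 1.1 response in patients with measurable disease. Oral test compound given once daily continuously, alone or ~2 h before IV paclitaxel at label or institutional dose and schedule. Time to progression is given as a median in weeks by tumor type and KRAS status.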

[3] = First-in-human dose escalation: DLTs and MTD/RP2D; type: in vivo
Outline: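 Oral test compound once daily, starting at 60 mg/m2 (0.1 of preclinical non-severely toxic dose). Accelerated titration used 100% increments until ≥Grade 2 toxicity (alopecia excepted), then 3+3 with 25–50% steps. BSA-based dosing (actual dose −20 to +15% of calculated) later switched to flat doses to nearest 50 mg. Taxanes given IV. Toxicity graded by investigator per CTCAE v4.03.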

[4] = clinical; settings: human, in vivo, po
[5] = 12-lead ECG and 24-hour Holter monitoring; type: in vivo, human; settings: ECG and Holter monitoring around first dose
Outline: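 Oral test compound given once daily, first two doses 3–7 days apart. 12-lead ECGs were part of safety assessments. 24-hour digital Holter monitoring was run around the first dose to detect QTc changes.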

[6] = tested on: NSCLC cell lines harboring KRAS mutations; settings: nonclinical studies; ref [15]; cited from earlier work
[7] = TEAE, all dose levels, label TVB-2640 = monotherapy
[8] = across all dose levels, label TVB-2640 = monotherapy

Cc1nnc(-c2cc(C(=O)N3CCC(c4ccc(C#N)cc4)CC3)c(C)cc2C2CCC2)[nH]1 [TVB-2640]
Any TEAE ([1]; Any Grade, N = 76 monotherapy, N = 55 + paclitaxel): 75 (98.7) n (%)
Blood and lymphatic system disorders ([1]; TEAE, Any Grade): 11 (14•5) n (%)
Eye disorders ([1]; TEAE, Any Grade): 38 (50.0) n (%)
Gastrointestinal disorders ([1]; TEAE, Any Grade): 52 (68.4) n (%)
Infections and infestations ([1]; TEAE, Any Grade): 36 (47.4) n (%)
Investigations ([1]; TEAE, Any Grade): 22 (28•9) n (%)
Metabolism and nutrition system disorders ([1]; TEAE, Any Grade): 31 (40•8) n (%)
Musculoskeletal and connective tissue disorders ([1]; TEAE, Any Grade): 20 (26•3) n (%)
Nervous system disorders ([1]; TEAE, Any Grade): 27 (35•5) n (%)
Respiratory, thoracic, and mediastinal disorders ([1]; TEAE, Any Grade): 34 (44•7) n (%)
Skin and subcutaneous tissue disorders ([1]; TEAE, Any Grade): 63 (82.9) n (%)
PPE syndrome, incidence [1, 7]: 46%
alopecia, incidence [1, 7]: 61%
fatigue, incidence [1, 7]: 37%
decreased appetite, incidence ([1]; TEAE, monotherapy): 26%
dry eye, incidence ([1]; TEAE, monotherapy): 17%
dry skin, incidence ([1]; TEAE, monotherapy): 22%
lacrimation increased, incidence ([1]; TEAE, monotherapy): 13%
rash, incidence ([1]; TEAE, monotherapy): 11%
skin exfoliation, incidence ([1]; TEAE, monotherapy): 12%
Blood and lymphatic system disorders ([1]; TEAE, ≥Grade 3): 3 (3•9) n (%)
Eye disorders ([1]; TEAE, ≥Grade 3): 3 (3.9) n (%)
Gastrointestinal disorders ([1]; TEAE, ≥Grade 3): 3 (3.9) n (%)
Infections and infestations ([1]; TEAE, ≥Grade 3): 5 (6.6) n (%)
Investigations ([1]; TEAE, ≥Grade 3): 6 (7•9) n (%)
Metabolism and nutrition system disorders ([1]; TEAE, ≥Grade 3): 5 (6•6) n (%)
Musculoskeletal and connective tissue disorders ([1]; TEAE, ≥Grade 3): 3 (3•9) n (%)
Nervous system disorders ([1]; TEAE, ≥Grade 3): 1 (1•3) n (%)
Respiratory, thoracic, and mediastinal disorders ([1]; TEAE, ≥Grade 3): 2 (2•6) n (%)
Skin and subcutaneous tissue disorders ([1]; TEAE, ≥Grade 3): 8 (10.5) n (%)
adverse events resulting in dose reduction, patients [1, 8]: 28%
adverse events resulting in treatment discontinuation, patients [1, 8]: 22%
>Grade 2 skin or eye toxicities at the MTD ([1]; human, in vivo): no >Grade 2 skin or eye toxicities were observed
patients with serious pneumonitis ([1]; label TVB-2640 = monotherapy): not observed
Any ≥Grade 3 TEAE ([1]; ≥Grade 3, N = 76 monotherapy, N = 55 + paclitaxel): 44 (57.9) n (%)
PR rate (confirmed) / best response of CR or PR ([2]; 6/53 evaluable patients with paclitaxel, label TVB-2640 = monotherapy): no patient treated with monotherapy had a complete or partial response; also recorded: No patient had a best response of complete response (CR) or partial response (PR)
time to progression (TTP), NSCLC KRAS^WT disease ([2]; median, N = 6 monotherapy, label TVB-2640 = monotherapy): 5 weeks
time to progression (TTP), NSCLC KRAS^MUT disease ([2]; median, N = 11 monotherapy, label TVB-2640 = monotherapy): 22 weeks
patients who experienced SD ([2]; monotherapy, 29/69 evaluable patients): 42%
DLT: PPE syndrome ([3]; Grade 3 with paclitaxel, label TVB-2640 = monotherapy): 3 n
DLTs, total number ([3]; all dose levels, label TVB-2640 = monotherapy): 6
nature of DLTs ([3]; in vivo): reversible skin and ocular effects
DLTs at 200 mg flat dose ([3]; label TVB-2640 = monotherapy (N = 6)): no DLTs observed
DLT: Grade 3 corneal edema ([3]; monotherapy): 1 n
DLT: iritis ([3]; monotherapy): 1 n
DLT: keratitis ([3]; monotherapy): 1 n
patients with DLTs at 250 mg flat dose ([3]; monotherapy, bilateral eye keratitis and PPE syndrome): 2 of 6
flat dose equivalent of the MTD/RP2D ([3]; monotherapy, depending on body surface area): 150 to 200 mg
Tmax [4]: ~4 h
half-life [4]: 10 to 13 h
QTc prolonging effect [5]: no clinically relevant QTc prolonging effect; also recorded: no significant gastrointestinal or serum chemistry toxicities or evidence of QTc prolongation; also recorded: no evidence of QTc prolongation

TVB-3166
sensitivity of KRAS^MUT versus KRAS^WT NSCLC cell lines to killing [6]: more sensitive to killing with FASN inhibition than KRAS wild-type (KRAS^WT) lines
